Screens deposited in PubChem BioAssay by several laboratories.
In the library only some 6.8% were active in any assay of this set; here they are far more common.
AI-2 QS mod: modulators of Vibrio harveyi AI-2 quorum sensing system; Vibrio harveyi JMH597 AI-2 luminescence/OD600 ratio, 9 h; hits give low values; strain lacks LuxN and CqsS sensors; 0 = neutral-control median; activity change, % at 7.5 µM; hit rate 0.4% among 300,000; AID 2094; in the data active = activity change below about -75%, passing the limit was not always enough; inconclusive = no clear call, values can overlap the other calls;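 also: luminescence divided by OD600 gain over 9 h not by final OD600 alone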
HSF-1 act: increases HSF-1 driven luciferase reporter signal. activation, % at 9 µM. hit rate 1.7% among 300,000. NIH3T3-HGL HSF-1 luciferase reporter, MG132, 8 h; 100% = twice DMSO control signal;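 active = mean replicate activation of at least 50% with a set share of replicates each reaching 50%; inconclusive = only one of those two conditions met; inactive = mean below 50% and too few replicates reaching it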;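 also: 0% = median of the neutral control wells and 100% = twice that signal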
PHOSPHO1 inh: blocks human PHOSPHO1 phosphatase activity; Q8TCT1; inhibition, % at 13.3 µM; AID 1565; recombinant PHOSPHO1, absorbance phosphatase assay; hit rate 1.1% among 290,000; in the data active = inhibition above about 60%
Target sequence (Q8TCT1 whole entry, looked up): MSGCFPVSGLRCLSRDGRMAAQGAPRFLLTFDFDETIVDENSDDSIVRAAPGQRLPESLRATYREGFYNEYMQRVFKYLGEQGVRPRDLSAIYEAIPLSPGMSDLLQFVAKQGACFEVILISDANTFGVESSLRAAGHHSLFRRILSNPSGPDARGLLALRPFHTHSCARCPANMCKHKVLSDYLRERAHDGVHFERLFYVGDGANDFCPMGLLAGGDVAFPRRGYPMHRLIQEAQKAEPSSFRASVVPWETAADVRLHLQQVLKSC
HSF1 inh: HSF1 inhibition. hit rate 0.77% among 300,000. activity change, negative = inhibition, % at 7.5 µM (by protocol). NIH3T3-HGL HSE-luciferase, MG132-induced, luminescence 8 h; hits give low values;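 active = more than half of replicate wells show activity change below -50%, luminescence cut by over half; inconclusive = some wells, but at most half, below -50%; inactive = no replicate well below -50%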;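 also: luciferase reports HSF-1 transcriptional activity via heat shock element; 0% = median of DMSO wells and -100% = zero luminescence signal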
core dimer inh: blocks dimerization of HCV core protein | TR-FRET GST/Flag-core106 dimerization, 1536-well | inhibition, % at 5 µM | hit rate 0.33% among 300,000;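 active = inhibition above the mean of all tested compounds plus 3 SD, set per screening campaign, cut at about 45% in these data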
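test system = GST/Flag-tagged HCV core106 proteins | probe or stimulus = Eu donor and XL665 acceptor anti-tag antibodies | times = compound-protein-antibody incubation 4 h at 22.5 °C | signal = TR-FRET, excitation 340 nm, emission 617 and 671 nm | measure = percent inhibition of core106 dimerization signal | controls = wells lacking GST-core106 and wells with excess unlabelled core106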
ALR inh: blocks human ALR sulfhydryl oxidase activity; hit rate 3.8% among 290,000; inhibition, % (no concentration beside the values); AID 485317; P55789; purified ALR, DTT oxidation, H2O2 HRP-luminol luminescence;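 active = mean replicate inhibition above about 79%, with every replicate also reaching it, limit read from the data; inconclusive = only one of the two criteria met; inactive = mean below limit and not every replicate reaching it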
Target sequence (P55789 whole entry, looked up): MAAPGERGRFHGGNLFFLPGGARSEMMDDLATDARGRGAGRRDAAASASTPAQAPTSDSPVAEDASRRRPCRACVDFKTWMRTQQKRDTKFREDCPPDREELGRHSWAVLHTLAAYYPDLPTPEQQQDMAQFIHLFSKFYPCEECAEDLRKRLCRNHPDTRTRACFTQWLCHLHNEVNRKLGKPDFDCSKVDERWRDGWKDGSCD
* = called active by the depositor; ? = inconclusive; · = no result given.

SMILES	AI-2 QS mod	HSF-1 act	PHOSPHO1 inh	HSF1 inh	core dimer inh	ALR inh
CC1=NNC(=O)C1CC(=O)N/N=C/C(C)=C/c1ccccc1 (configuration not stated)	3	31	17	7	4	94*
COc1cc(/C=C(/C#N)c2ccc(F)cc2)ccc1OCc1ccc(C(=O)O)o1	15	-19	-27	-10	4	97*
COc1cccc(N(C(=O)c2nc3nccc(C)n3n2)c2nc3ccccc3s2)c1	16	121*	-4	69	-4	·
Cc1ccc(CN(C(=O)c2ccco2)C2CCS(=O)(=O)C2)cc1 (configuration not stated)	-1	3	38	-2	0	-12
O=C(CCCc1ccccc1)N1CCc2ccccc21	14	59*	1	30	3	-4
NCCCC[C@@H]1NC(=O)c2cc([N+](=O)[O-])cc(I)c2SC[C@@H](C(=O)NCC(N)=O)NC(=O)CNC1=O	1	-16	1	-8	-31	-50
O=S(=O)(c1cccs1)N1CCN(c2ccccc2)CC1	21	-10	18	-4	0	68
COc1ccc(-c2nc(CN3CCN(C(=O)c4ccco4)CC3)c(C)o2)cc1OC	5	-5	24	-3	-5	-8
CCOC(=O)c1c(NC(=O)CSC2=NN3CCCC(=O)N=C3S2)sc2c1CCCCC2	20	8	-6	10	18	27
CSCSC1=C(C#N)C(c2ccccc2Cl)C(C(C)=O)=C(C)N1 (configuration not stated)	24	1	93*	0	-2	-8
N/C(=N\OS(=O)(=O)c1ccccc1)c1ccccn1	9	0	79*	-13	-2	-26
Oc1cccc(/C=N/NC(=S)NCCN2CCOCC2)c1O	0	-12	-151	0	0	100*
O=C(NCCSc1ncc(-c2ccc(F)cc2)[nH]1)c1ccc2c(c1)OCO2	-9	-7	·	15	-9	6
O=C(NC(C(=O)N/N=C/c1c2ccccc2cc2ccccc12)c1n[nH]c(=O)c2ccccc12)c1ccccc1 (configuration not stated)	25	24	33	12	47*	-7
O=C(Cc1ccccc1)NCC(=O)OCC(=O)c1ccc(Cl)cc1	6	14	14	-6	-2	12
CCOc1cc(C(=O)NC2=NCCS2)cc(OCC)c1OCC	5	29	26	2	-2	1
CC1(C)OC(C)(C)/C(=C/Nc2ccc(O)cc2)C1=O	14	-6	2	-6	19	99*
COc1cc(/C=C2\CCc3ccccc3C2=O)cc(OC)c1OC	17	2	3	11	0	-13
Cc1cc(S(=O)(=O)N2CCN(c3ccccc3O)CC2)c(C)s1	20	2	-4	-10	7	98*
Cn1c(SCC(=O)NNC(=O)Nc2ccc(Cl)cc2)nnc1-c1ccccc1	32	56*	42	15	-3	3
CCC(=O)N1CCc2cc(S(=O)(=O)CCC(=O)NCc3ccc(C)cc3)ccc21	17	-8	22	-3	0	4
COc1ccc([N+](=O)[O-])cc1N(CC(=O)N(C)C)S(C)(=O)=O	-13	-3	40	-13	1	-3
O=c1c(Cl)c(O)c2cccc3c4ccccc4n1c23	97	79*	-3	84	14	99*
CC(C)OC(=O)C(=O)NNc1ccccc1	31	-6	-44	4	-6	100*
CCN(CC)CCn1c2ccccc2c2n[nH]c(=S)nc21	-1	24	·	-5	12	94*
SMILES	AI-2 QS mod	HSF-1 act	PHOSPHO1 inh	HSF1 inh	core dimer inh	ALR inh
COc1ccccc1C(=O)NC(C)C(c1cccs1)N1CCOCC1 (configuration not stated)	3	·	13	·	-4	-4
CCN(CC)c1ccc(/C=N/NC(=O)C(O)(c2ccccc2)c2ccccc2)o1	13	281*	-7	164	36	-1
CCCN(CC(=O)Nc1ccc(Cl)cc1Cl)C(=O)/C=C/c1ccco1	6	64*	-11	50	4	-1
CCN(CC)CCn1c2c(c(SCC(=O)Nc3nc4ccc(C)cc4s3)nc1=O)CCC2	11	4	·	5	3	21
CCc1nccn1C(=O)c1cnn2c(C(F)F)cc(-c3ccc(C)cc3)nc12	21	0	-16	-1	9	·
CCOC(=O)c1sc(NC(=O)C(CC)Sc2nnc3c4ccccc4n(C(C)C)c3n2)nc1C (configuration not stated)	·	·	68*	·	·	·
CCC(C(=O)Nc1ccc2c(c1)OCCO2)n1nnc2ccccc2c1=O (configuration not stated)	10	12	33	10	2	3
COc1ccccc1/C=C/C(=O)c1ccc(Cl)cc1	18	18	-7	1	6	·
COc1ccc(NC(=O)CSc2nc(N)c3cc4c(nc3n2)CCCC4)cc1	24	58*	-16	41	10	41
O=C(OCC(=O)N1N=C(c2ccc(Cl)cc2)CC1c1ccco1)c1cncc(Br)c1 (configuration not stated)	·	·	·	·	·	-2
Cc1ccc(-c2csc3nc[nH]c(=O)c23)cc1	7	8	1	-4	-3	8
O=C(Nc1ccccc1C(=O)O)c1cccc(S(=O)(=O)Nc2ccc(Br)cc2)c1	-9	-9	26	-2	-3	99*
O=C(CSc1nccn1-c1cccc(Cl)c1)Nc1ccc2c(c1)OCCO2	2	2	74*	-5	3	99*
COc1ccc(-c2csc(NC(=O)CSCc3c(C)noc3C)n2)cc1OC	26	-2	38	-6	3	-9
COC(=O)[C@@H](Cc1c[nH]c2ccccc12)NC(=O)CCC(=O)c1ccc(Br)cc1	4	-9	30	0	0	-18
CSC1=C(C#N)C(=O)NC(c2ccccc2O)S1 (configuration not stated)	-24	-12	-2	-1	5	98*
O=C(NC1CCCN(c2ccc(C(F)(F)F)cn2)C1)c1cc(Cl)ccc1F (configuration not stated)	45	19	23	16	7	-16
CN(C)CCN1C(=O)c2oc3ccccc3c(=O)c2C1c1ccc(F)cc1 (configuration not stated)	7	19	-3	6	1	0
CCOC(=O)N1CCN(c2ccc(Cl)cc2)CC1	14	7	-10	4	-11	41
N#Cc1c(-c2ccccc2)cc(-c2ccc(O)cc2)nc1N	-15	34	14	20	5	99*
OCc1cn(-c2ccccc2)nc1-c1cc2ccccc2o1	21	63*	41	32	3	·
N=c1c2c(-c3ccccc3)c(-c3ccccc3)n(Cc3ccco3)c2ncn1CCCn1ccnc1	12	3	-3	6	-5	·
CCOc1ccc(CSC(=N)N)cc1Cl	25	-15	32	-11	2	100*
O=C(COC(=O)/C=C/C(=O)N1CCN(c2ccccc2)CC1)NC(c1ccccc1)c1ccccc1	4	12	9	7	6	35
